According to ChEMBL document CHEMBL4325842, “Design, synthesis, and biological evaluation of novel aminopyrimidinylisoindolines as AXL kinase inhibitors” (Bioorg Med Chem Lett, 2018):

What was measured:
[1] = target: Ephrin type-A receptor 1 (Homo sapiens) (UniProt P21709); assay: Inhibition of human EPHA1 at 10 uM using poly[Glu:Tyr] (4:1) as substrate by [gamma-33P]-ATP assay relative to control
In short: (§1)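 Commercial kinase panel screen at a single concentration of 10 μM. % inhibition was calculated as 100 minus % activity.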

[2] = system: OVCAR-3; assay: Antiproliferative activity against human OVCAR3 cells after 2 days by spectrophotometric analysis; assay type: functional; details: OVCAR-3, 48 h
In short: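 Cells from ATCC were kept in RPMI 1640 with 5% FBS. They were exposed to graded concentrations in DMSO/RPMI for 48 h at 37 C under 5% CO2, then fixed with 50% trichloroacetic acid. Cellular protein was read at 540 nm at time zero and at 48 h, with and without compound. TGI (100% growth inhibition) was taken from the concentration-response curve.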

[3] = target: Focal adhesion kinase 1 (Homo sapiens, UniProt Q05397); assay: Inhibition of human FAK using poly[Glu:Tyr] (4:1) as substrate by [gamma-33P]-ATP assay
[4] = target: Vascular endothelial growth factor receptor 1 (Homo sapiens) (UniProt P17948); assay: Inhibition of human FLT1 at 10 uM using poly[Glu:Tyr] (4:1) as substrate by [gamma-33P]-ATP assay relative to control; in short: as §1
[5] = target: Tyrosine-protein kinase Fyn (Homo sapiens) (UniProt P06241); assay: Inhibition of human FYN at 10 uM using poly[Glu:Tyr] (4:1) as substrate by [gamma-33P]-ATP assay relative to control; in short: as §1
Chain of Tyrosine-protein kinase Fyn (Homo sapiens) (P06241 2-537 limits assumed): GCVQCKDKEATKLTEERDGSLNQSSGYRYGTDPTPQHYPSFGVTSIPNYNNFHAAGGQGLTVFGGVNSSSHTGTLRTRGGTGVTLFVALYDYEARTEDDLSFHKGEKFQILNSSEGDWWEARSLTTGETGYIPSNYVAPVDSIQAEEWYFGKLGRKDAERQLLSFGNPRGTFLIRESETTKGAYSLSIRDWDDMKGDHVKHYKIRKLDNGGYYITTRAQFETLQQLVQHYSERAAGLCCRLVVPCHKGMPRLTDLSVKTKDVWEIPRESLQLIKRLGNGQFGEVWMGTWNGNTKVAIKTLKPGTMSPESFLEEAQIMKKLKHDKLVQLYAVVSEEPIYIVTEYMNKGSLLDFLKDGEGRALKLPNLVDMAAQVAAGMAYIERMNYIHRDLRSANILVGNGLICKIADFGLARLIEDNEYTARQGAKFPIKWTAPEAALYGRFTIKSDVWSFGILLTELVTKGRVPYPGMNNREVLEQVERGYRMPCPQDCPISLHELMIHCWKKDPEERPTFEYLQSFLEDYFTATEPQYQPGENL

[6] = system: MDA-MB-231; assay: Antiproliferative activity against human MDA-MB-231 cells after 2 days by spectrophotometric analysis; assay type: functional; details: MDA-MB-231, 48 h
[7] = target: Tyrosine-protein kinase Fgr (Homo sapiens) (UniProt P09769); assay: Inhibition of human FGR at 10 uM using poly[Glu:Tyr] (4:1) as substrate by [gamma-33P]-ATP assay relative to control; in short: as §1
Chain of Tyrosine-protein kinase Fgr (Homo sapiens) (P09769 2-529 limits assumed): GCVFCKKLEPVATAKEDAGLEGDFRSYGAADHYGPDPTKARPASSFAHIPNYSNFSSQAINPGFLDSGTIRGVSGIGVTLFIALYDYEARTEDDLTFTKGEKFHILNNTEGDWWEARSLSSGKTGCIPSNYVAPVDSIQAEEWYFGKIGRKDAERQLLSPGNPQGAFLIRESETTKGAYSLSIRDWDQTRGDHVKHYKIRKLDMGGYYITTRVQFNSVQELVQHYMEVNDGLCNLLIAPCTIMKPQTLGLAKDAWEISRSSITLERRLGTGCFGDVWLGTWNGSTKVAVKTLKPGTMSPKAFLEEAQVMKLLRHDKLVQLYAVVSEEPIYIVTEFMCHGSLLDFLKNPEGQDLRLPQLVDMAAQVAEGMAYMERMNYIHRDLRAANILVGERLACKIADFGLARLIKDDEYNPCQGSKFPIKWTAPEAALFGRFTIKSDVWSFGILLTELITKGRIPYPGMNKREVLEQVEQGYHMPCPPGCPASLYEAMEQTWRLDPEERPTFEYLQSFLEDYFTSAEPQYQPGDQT

[8] = target: Death-associated protein kinase 1 (Homo sapiens) (UniProt P53355); assay: Inhibition of human DAPK1 at 10 uM using KKLNRTLSFAEPG as substrate by [gamma-33P]-ATP assay relative to control; in short: as §1
[9] = target: T1, Tyrosine-protein kinase receptor UFO (Homo sapiens, UniProt P30530); assay: Inhibition of human AXL using EAIYAAPFAKKK as substrate by [gamma-33P]-ATP assay
T1 sequence (P30530 whole entry): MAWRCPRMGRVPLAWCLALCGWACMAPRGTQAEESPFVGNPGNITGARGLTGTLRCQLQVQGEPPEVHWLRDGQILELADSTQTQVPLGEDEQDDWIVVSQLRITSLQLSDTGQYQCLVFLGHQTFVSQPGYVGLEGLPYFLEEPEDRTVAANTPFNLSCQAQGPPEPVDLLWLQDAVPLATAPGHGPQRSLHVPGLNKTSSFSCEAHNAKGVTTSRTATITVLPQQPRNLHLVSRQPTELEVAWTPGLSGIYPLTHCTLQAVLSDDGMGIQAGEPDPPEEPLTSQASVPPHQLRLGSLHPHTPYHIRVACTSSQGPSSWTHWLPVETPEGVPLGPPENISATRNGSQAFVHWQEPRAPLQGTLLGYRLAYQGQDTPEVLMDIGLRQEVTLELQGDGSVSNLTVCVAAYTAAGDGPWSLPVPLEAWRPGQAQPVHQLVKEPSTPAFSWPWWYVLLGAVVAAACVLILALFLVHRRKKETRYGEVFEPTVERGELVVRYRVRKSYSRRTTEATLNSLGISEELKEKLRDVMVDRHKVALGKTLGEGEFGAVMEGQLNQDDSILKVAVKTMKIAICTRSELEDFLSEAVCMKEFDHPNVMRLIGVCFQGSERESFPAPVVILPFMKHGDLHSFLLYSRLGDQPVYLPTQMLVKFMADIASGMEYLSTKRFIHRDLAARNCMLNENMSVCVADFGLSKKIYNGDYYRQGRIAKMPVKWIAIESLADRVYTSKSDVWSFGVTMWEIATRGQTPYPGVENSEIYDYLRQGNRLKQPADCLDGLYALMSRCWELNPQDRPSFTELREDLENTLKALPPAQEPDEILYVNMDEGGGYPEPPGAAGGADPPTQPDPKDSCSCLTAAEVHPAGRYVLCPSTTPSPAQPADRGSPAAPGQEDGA

[10] = system: U-87 MG; assay: Antiproliferative activity against human U87MG cells after 2 days by spectrophotometric analysis; assay type: functional, U-87MG ATCC; details: 48 h
[11] = target: Aurora kinase A (Homo sapiens) (UniProt O14965); assay: Inhibition of human AuroraA at 10 uM using [H-LRRASLG] as substrate by [gamma-33P]-ATP assay relative to control; in short: as §1
Chain of Aurora kinase A (Homo sapiens) (O14965 whole entry): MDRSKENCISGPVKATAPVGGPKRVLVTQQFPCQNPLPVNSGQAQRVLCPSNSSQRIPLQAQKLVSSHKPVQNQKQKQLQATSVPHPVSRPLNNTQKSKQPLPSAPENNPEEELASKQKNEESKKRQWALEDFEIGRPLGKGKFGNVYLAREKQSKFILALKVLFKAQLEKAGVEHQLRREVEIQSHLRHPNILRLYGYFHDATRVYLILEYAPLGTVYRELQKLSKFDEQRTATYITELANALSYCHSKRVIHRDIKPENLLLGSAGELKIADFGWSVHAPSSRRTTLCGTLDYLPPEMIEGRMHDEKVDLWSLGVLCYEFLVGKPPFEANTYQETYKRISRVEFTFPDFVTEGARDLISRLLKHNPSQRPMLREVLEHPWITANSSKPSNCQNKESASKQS

[12] = target: Tyrosine-protein kinase Yes (Homo sapiens) (UniProt P07947); assay: Inhibition of human YES at 10 uM using poly[Glu:Tyr] (4:1) as substrate by [gamma-33P]-ATP assay relative to control
Chain of Tyrosine-protein kinase Yes (Homo sapiens) (P07947 2-543 limits assumed): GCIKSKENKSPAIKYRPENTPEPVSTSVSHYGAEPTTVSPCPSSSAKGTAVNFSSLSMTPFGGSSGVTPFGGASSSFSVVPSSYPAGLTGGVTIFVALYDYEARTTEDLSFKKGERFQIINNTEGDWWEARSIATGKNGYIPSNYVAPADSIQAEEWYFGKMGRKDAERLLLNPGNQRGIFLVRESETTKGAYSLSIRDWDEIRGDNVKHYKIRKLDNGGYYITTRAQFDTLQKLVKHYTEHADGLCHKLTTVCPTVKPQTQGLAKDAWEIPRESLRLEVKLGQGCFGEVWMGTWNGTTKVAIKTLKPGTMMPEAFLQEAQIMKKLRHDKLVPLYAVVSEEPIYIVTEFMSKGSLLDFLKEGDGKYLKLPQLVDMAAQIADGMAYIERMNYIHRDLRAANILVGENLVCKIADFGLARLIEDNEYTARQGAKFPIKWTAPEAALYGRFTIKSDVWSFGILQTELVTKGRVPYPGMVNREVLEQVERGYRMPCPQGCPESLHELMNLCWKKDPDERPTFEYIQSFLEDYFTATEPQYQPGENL
In short: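 Kinase-panel profiling (50 oncogenic kinases) run by an outside contract service. The test compound was tested at a single concentration of 10 μM. Percent inhibition was calculated as 100 minus % remaining activity.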

[13] = system: HCC78; assay: Antiproliferative activity against human HCC78 cells after 2 days by spectrophotometric analysis; assay type: functional; details: HCC78, 48 h
[14] = target: Epidermal growth factor receptor (Homo sapiens) (UniProt P00533); assay: Inhibition of human EGFR at 10 uM using poly[Glu:Tyr] (4:1) as substrate by [gamma-33P]-ATP assay relative to control; in short: as §1
Chain of Epidermal growth factor receptor (Homo sapiens) (P00533 whole entry): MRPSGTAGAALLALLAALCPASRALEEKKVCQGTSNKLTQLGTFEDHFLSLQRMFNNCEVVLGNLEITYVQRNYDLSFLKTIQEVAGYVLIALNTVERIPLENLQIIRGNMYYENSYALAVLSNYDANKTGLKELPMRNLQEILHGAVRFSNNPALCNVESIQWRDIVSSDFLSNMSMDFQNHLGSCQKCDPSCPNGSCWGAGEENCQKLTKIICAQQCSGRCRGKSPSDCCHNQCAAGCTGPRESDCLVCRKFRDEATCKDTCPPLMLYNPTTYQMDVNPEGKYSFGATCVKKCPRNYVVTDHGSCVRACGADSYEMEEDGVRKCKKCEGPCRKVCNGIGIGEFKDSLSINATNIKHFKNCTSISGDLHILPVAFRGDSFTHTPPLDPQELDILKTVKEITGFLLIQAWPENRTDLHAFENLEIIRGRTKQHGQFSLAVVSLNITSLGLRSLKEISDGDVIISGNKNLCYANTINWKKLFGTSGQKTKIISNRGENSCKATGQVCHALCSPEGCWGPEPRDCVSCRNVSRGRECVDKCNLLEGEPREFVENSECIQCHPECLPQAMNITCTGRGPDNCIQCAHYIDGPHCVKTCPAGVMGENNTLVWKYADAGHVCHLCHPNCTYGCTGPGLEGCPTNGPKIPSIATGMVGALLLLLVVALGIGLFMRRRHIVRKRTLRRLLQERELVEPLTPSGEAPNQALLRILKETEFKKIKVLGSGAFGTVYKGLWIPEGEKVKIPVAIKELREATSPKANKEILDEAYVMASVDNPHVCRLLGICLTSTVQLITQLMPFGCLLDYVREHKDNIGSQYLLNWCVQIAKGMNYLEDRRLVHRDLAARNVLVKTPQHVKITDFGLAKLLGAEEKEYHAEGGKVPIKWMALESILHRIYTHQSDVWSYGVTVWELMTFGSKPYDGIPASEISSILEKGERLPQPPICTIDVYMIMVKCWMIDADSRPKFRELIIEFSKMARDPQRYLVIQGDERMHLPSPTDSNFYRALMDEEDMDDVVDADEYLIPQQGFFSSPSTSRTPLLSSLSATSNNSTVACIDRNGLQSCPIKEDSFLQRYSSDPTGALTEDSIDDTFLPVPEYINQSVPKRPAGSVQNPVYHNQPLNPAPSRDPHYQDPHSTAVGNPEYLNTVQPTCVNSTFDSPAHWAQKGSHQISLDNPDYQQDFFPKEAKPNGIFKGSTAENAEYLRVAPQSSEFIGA

[15] = target: Serine/threonine-protein kinase Chk1 (Homo sapiens) (UniProt O14757); assay: Inhibition of human CHK1 at 10 uM using KKKVSRSGLYRSPSMPENLNRPR as substrate by [gamma-33P]-ATP assay relative to control; in short: as §1
Chain of Serine/threonine-protein kinase Chk1 (Homo sapiens) (O14757 whole entry): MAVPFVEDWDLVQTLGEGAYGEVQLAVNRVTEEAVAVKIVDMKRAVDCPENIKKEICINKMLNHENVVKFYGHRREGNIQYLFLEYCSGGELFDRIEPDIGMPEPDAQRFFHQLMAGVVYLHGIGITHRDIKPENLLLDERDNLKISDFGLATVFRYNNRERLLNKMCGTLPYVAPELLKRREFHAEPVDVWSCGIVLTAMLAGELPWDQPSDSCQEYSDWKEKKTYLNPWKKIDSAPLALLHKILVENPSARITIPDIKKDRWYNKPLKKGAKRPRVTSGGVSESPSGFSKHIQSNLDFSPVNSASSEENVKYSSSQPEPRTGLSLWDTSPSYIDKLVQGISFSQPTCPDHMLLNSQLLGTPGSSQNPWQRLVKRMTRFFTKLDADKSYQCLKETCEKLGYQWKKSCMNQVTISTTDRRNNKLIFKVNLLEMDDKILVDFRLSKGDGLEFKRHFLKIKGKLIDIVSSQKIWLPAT

[16] = system: A549; assay: Antiproliferative activity against human A549 cells after 2 days by spectrophotometric analysis; assay type: functional; details: A549, 48 h
[17] = target: Insulin receptor (Homo sapiens) (UniProt P06213); assay: Inhibition of human IR at 10 uM using poly[Glu:Tyr] (4:1) as substrate by [gamma-33P]-ATP assay relative to control; in short: as §1
[18] = target: Tyrosine-protein kinase JAK1 (Homo sapiens) (UniProt P23458); assay: Inhibition of human JAK1 at 10 uM using poly[Glu:Tyr] (4:1) as substrate by [gamma-33P]-ATP assay relative to control; in short: as §1
Chain of Tyrosine-protein kinase JAK1 (Homo sapiens) (P23458 whole entry): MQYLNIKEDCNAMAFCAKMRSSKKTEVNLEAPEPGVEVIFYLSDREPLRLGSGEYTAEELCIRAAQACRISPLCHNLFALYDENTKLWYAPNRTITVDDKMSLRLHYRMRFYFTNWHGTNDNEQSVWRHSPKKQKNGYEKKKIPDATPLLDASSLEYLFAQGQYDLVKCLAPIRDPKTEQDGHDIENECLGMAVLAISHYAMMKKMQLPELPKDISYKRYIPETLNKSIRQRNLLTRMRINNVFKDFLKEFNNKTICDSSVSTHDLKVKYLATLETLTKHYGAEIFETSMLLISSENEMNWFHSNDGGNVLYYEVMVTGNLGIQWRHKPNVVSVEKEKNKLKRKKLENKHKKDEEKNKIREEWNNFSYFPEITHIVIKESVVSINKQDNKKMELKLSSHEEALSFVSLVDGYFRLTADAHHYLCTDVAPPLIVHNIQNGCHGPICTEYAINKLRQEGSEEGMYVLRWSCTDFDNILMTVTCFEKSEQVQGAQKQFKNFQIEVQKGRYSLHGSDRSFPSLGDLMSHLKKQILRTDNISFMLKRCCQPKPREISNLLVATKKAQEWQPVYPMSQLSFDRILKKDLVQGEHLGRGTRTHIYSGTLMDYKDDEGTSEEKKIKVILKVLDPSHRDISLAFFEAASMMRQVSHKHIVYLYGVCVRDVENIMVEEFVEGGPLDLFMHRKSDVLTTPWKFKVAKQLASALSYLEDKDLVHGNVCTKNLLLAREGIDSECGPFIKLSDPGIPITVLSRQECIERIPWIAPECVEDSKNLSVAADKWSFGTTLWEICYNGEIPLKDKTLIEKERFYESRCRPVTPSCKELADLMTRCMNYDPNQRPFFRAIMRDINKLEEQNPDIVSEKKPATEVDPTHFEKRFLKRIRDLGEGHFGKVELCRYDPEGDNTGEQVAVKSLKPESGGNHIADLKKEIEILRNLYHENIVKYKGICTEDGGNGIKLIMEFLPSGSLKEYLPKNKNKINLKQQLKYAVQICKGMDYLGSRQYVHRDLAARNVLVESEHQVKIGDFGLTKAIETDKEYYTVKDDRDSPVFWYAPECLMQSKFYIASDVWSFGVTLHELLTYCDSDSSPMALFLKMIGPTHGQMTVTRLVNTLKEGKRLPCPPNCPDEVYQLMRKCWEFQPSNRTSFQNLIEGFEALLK

inhibition [1]: 13.1% | GI50 [2]: 970 nM | IC50 [3]: 11 nM | inhibition [4]: 49% | inhibition [5]: 62.2% | GI50 [6]: 500 nM | inhibition [7]: 80.6% | IC50 [9]: < 0.5 nM | GI50 [10]: 22100 nM | inhibition [11]: 95.3% | inhibition [12]: 90.5% | GI50 [13]: 5200 nM | inhibition [14]: 2% | inhibition [15]: 37.2% | GI50 [16]: 1300 nM | inhibition [17]: 89.8% | inhibition [18]: 75.4%
SMILES: CC(=O)N1CCN(c2ccc(Nc3ncc(C(F)(F)F)c(N4Cc5cccc(N(C)S(C)(=O)=O)c5C4)n3)cc2)CC1
inhibition [8]: 42.2%
